Measurements of several laboratories.
Compare with care: the assays were run in different laboratories.
Target: Histone deacetylase 8 (HDAC8, Homo sapiens, UniProt Q9BY41)
Read-out: enzyme activity
Mode: inhibitor
One construct used (Q9BY41 1-377): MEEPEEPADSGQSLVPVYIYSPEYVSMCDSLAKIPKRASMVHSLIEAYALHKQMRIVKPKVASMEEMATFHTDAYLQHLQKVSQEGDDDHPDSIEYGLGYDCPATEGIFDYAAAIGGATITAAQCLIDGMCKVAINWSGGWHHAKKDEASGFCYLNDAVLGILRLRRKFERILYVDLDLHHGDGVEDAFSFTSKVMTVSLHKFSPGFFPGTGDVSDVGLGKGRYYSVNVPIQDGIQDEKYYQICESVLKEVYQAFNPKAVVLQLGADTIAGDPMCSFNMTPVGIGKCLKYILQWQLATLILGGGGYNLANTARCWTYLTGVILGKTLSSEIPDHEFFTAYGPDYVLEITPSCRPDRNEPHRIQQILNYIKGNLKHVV

Compound | technique | IC50 [µM]
O=C(/C=C/c1ccc(O)c(O)c1)O[C@@H]1C[C@](O)(C(=O)O)C[C@@H](O)[C@H]1O | – | 8.62
Nc1ccc(-c2ccncc2)cc1NC(=O)N1CCCC1 | – | > 33.3
CCCC[C@H](NC(=O)[C@H](C)c1c(C)[nH]c2ccc(O)cc12)c1ncc(-c2cc3ccccc3nc2OC)[nH]1 | – | > 45
O=c1c(O)c(-c2ccc(O)c(O)c2)oc2cc(O)cc(O)c12 | – | 7.72
CCCON(Cc1ccc(C(=O)NO)cc1)C(=O)Nc1ccccc1 | fluorescence | 4.64
O=C(CCCCCCC(=O)N[c-]1cccc1)NO.[Fe+2].c1cc[cH-]c1 | fluorescence | 1.36
CC(C)C[C@H]1CC(=O)N2CCC[C@H]2C(=O)N[C@@H](CCCCCC(=O)NO)C(=O)N[C@@H](Cc2c[nH]c3ccccc23)C(=O)N1 | – | 0.18
CCCON(Cc1ccc(C(=O)NO)cc1)C(=O)Nc1ccc(N(C)C)cc1 | fluorescence | 4.46
